# High-throughput results deposited in PubChem by Broad Institute.
# EWS-Fli inh – EWS/Fli-driven NR0B1 reporter inhibitors, primary screen, A673 cells, NR0B1 luciferase, luminescence, MLPCN library; viability-normalised; inhibition, % at 12.6 µM; hit rate 0.67% among 350,000; AID 651661, 2012;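 active = mean inhibition of at least 50% after viability correction, with every replicate also passing that limit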;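 note: firefly luciferase signal divided by Alamar Blue viability fluorescence both relative to DMSO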
# Shn3 inh set2 – reduction of Shn3 3'UTR firefly luciferase signal, primary screen, Schnurri-3 inhibitor project, cell-based, Clone20 osteoblasts, set 2. Clone20 osteoblast Shn3 3'UTR firefly luciferase, 24 h. hit rate 0.52% among 360,000. inhibition, % at 12.5 µM;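 active = mean inhibition of at least 75% with every replicate also reaching 75%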;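 note: 0% = median of neutral control wells and 100% = pilot-screen positive control compound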
# aSyn UTR inh – MLPCN primary screen, SNCA 5' untranslated region. hit rate 0.82% among 300,000. alpha-synuclein 5'UTR reporter, inhibitor activity. inhibition, % (tested at 7.5 µM); in the data active = inhibition above about 60%;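 note: H4 neuroglioblastoma cells stably carrying SNCA 5'UTR luciferase fusion; 0% = DMSO wells and 100% = positive control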
# PAX8 inh HTS – inhibitors of PAX8-driven TPO luciferase reporter, primary screen, RMG-I cells, single concentration; SteadyGlo, 24 h; inhibition, % at 12.6 µM; hit rate 1.2% among 360,000; AID 652154, 2013;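 active = mean replicate inhibition at least 60% with every replicate also reaching 60%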;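 note: luciferase light reporting Pax8 driven TPO promoter activity; plate controls were median of neutral control wells for no effect and mitoxantrone controls for full effect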
# LMP1 NFkB inh – EBV LMP1-driven NF-kappaB luciferase reporter inhibitors, primary screen, cell-based, luminescence, single point. LMP1-induced NF-kappaB luciferase reporter cells. inhibition, % at 12.5 µM. hit rate 0.69% among 350,000. AID 504558, 2011; in the data active = inhibition above about 41%;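 note: 0% = neutral control wells and 100% = reference inhibitor control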
# FN deposit inh – inhibitors of fibronectin matrix deposition, primary screen, AH1F cells, Alexa488-fibronectin fluorescence, plate reader; AH1F fibroblasts, overnight; inhibition, % at 12.6 µM; hit rate 0.086% among 350,000;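 active = mean inhibition across replicates of 30% or more, regardless of how many single replicates reach that level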;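 note: positive control wells lacked labelled fibronectin entirely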
#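 material = AH1F fibroblast monolayer depositing Alexa488-labelled fibronectin into matrix | amount = 10000 AH1F cells/well | buffer or medium = DMEM plus 2% serum, read in PBS | incubation = 1 h cell adhesion before compound, then overnight fibronectin incubation | detection = fluorescence at 485 nm excitation, 525 nm emission | evaluation = percent inhibition as loss of matrix-bound fibronectin fluorescence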
# * hit, by the source's call; nt = no result shown; ! = a repeat was not active. Only some compounds are listed: those with a hit (about 2.1% of all), similar ones and a draw of the others.
SMILES,EWS-Fli inh,Shn3 inh set2,aSyn UTR inh,PAX8 inh HTS,LMP1 NFkB inh,FN deposit inh
COC(=O)C[C@@H]1CC[C@H]2NC[C@@H](O)COC[C@@H]2O1,-3.3,nt,nt,-12.5,nt,7.3
Cc1cccc(N=C2c3cc([N+](=O)[O-])ccc3-c3c2cc([N+](=O)[O-])cc3[N+](=O)[O-])c1,31.2,-21.4,nt,65.9*,16.5,6.0
COc1cc(C=C2C(=O)NC(=O)NC2=O)ccc1OCc1ccc([N+](=O)[O-])cc1,-59.7,-54.0,nt,-145.9,-23.6,1.5
O=c1c2ccccc2nc(-c2cccs2)n1-c1ccccc1,nt,5.8,30.9,nt,2.3,nt
COc1cc2c(c(OC)c1O)-c1ccc(OC)c(=O)cc1C(NC(=O)C(F)(F)F)CC2 (stereo unspecified),36.8,20.1,nt,79.6*,-11.1,0.0
COc1ccc(C#Cc2ccc([C@@H]3[C@H]4CN(C(=O)Cc5cccnc5)CCCCN4[C@H]3CO)cc2)cc1,-7.3,nt,nt,29.3,nt,nt
COC(=O)C(Cc1ccc(N(CCCl)CCCl)cc1)N=Cc1ccccc1O (stereo unspecified),66.9*,54.1,27.4,97.0*,72.8*,-4.3
Cc1[nH]nc2ccc(-c3cncc(OC[C@@H](N)Cc4c[nH]c5ccccc45)c3)cc12,nt,96.1*,nt,nt,90.2*,nt
CN(C)[C@@H]1C(=O)C(C(N)=O)=C(O)[C@@]2(O)C(=O)C3=C(O)c4c(O)cccc4[C@@](C)(O)[C@H]3[C@H](O)[C@@H]12,-7.3,-4.0,19.9,-14.0,89.6*!,2.7
COC(=O)[C@H]1[C@H](CO)[C@H]2Cn3c(cccc3=O)[C@@H]1N2C(=O)C1CCCC1,4.5,nt,nt,nt,nt,nt
Cc1cc(N(CCCl)CCCl)ccc1C=NNC(=O)c1cccnc1,11.0,19.1,nt,-1.5,73.9*,-8.2
COc1ccc(-c2ccc3n(c2=O)C[C@@H]2[C@@H](CO)[C@H](C(=O)O)[C@H]3N2C(=O)c2ccccc2F)cc1,-5.0,nt,nt,nt,nt,nt
CC=Cc1ccc2n(c1=O)C[C@H]1[C@H](CO)[C@@H](C(=O)OC)[C@@H]2N1CC1CC1 (mixture of isomers),0.8,nt,nt,nt,nt,nt
O=C(O)[C@H]1[C@H](CO)[C@H]2Cn3c(ccc(-c4cncnc4)c3=O)[C@@H]1N2C(=O)NC1CCCC1,5.7,nt,nt,-9.3,nt,nt
O=C(Cc1ccccn1)N1CCCCN2[C@H](CO)[C@H](c3ccc(Br)cc3)[C@H]2C1,1.4,nt,nt,-1.8,nt,nt
COc1cc2c(c(OC)c1OC)-c1ccc(C(=O)O)cc1[C@@H](NC(C)=O)CC2,-8.1,16.5,-0.9,-2.4,1.0,-2.9
Cc1c(C(=O)c2cccc3ccccc23)c2cccc3c2n1[C@H](CN1CCOCC1)CO3,-8.0,13.7,-17.8,100.7*,13.9,8.3
O=C(CN1CCOCC1)c1cccc2ccccc12,nt,-7.9,7.8,6.3,0.8,2.2
C=C(C=O)CC1CC(O)[C@]2(C)OC3CC4OC5C[C@]6(C)O[C@]7(C)CCC8OC9C[C@]%10(C)OC%11C(C)=CC(=O)OC%11CC%10OC9C[C@@H](C)C8OC7CC6O[C@]5(C)CC5OC5C4OC3CC2O1 (stereo partly specified),nt,59.3,114.2*,nt,73.9*,nt
O=P1(N(CCCl)CCCl)NCCCO1 (stereo unspecified),-3.3,-7.2,6.0,-17.1,85.4*,nt
COc1ccc(CC[n+]2cc(/N=C(\C)[O-])on2)cc1OC,5.6,-15.7,12.2,nt,0.7,nt
NC(=O)c1cc([N+](=O)[O-])cc([N+](=O)[O-])c1,-0.8,-18.0,nt,15.4,3.2,-4.1
CCOC(=O)[C@@H]1[C@@H]2NC(=S)N[C@@]1(C)Oc1ccccc12,-1.8,nt,nt,nt,nt,nt
COc1ccc(OC(=O)N(C)C[C@H]2OCc3ccccc3-c3c(n(C)c4ccccc34)C(=O)N([C@@H](C)CO)C[C@@H]2C)cc1,1.9,nt,nt,33.2,nt,-9.9
CN1[C@@H]2CC[C@H]1CC(OC(=O)C1C=Nc3ccccc31)C2 (stereo partly specified),-6.6,-14.5,-10.9,-5.2,81.9*,-0.1
SMILES,EWS-Fli inh,Shn3 inh set2,aSyn UTR inh,PAX8 inh HTS,LMP1 NFkB inh,FN deposit inh
COc1cc2c(c(OC)c1OC)-c1ccc(SC)c(=O)cc1C(NC(C)=O)CC2 (stereo unspecified),24.8,-17.7,nt,82.8*,1.0,0.4
O=C(Cc1ccccc1)N1C[C@H]2[C@@H](c3ccccc31)[C@@H](CO)N2Cc1ccccc1,7.9,nt,nt,4.6,nt,nt
CC(C)COC(=O)c1ccccc1C(=O)OCC(C)C,-7.3,2.2,10.2,nt,-8.3,nt
NC(N)=N/N=C/c1cn(-c2ccccc2)nc1-c1cccs1,6.2,0.0,-38.2,17.2,8.5,34.6*
C=C(C)CSc1nnc([C@@H](N)Cc2c[nH]c3ccccc23)o1,nt,-7.4,0.0,nt,-2.9,4.6
C=CCN1[C@@H]2CN(C(=O)NC(C)C)C[C@H]1C2c1ccc(Br)cc1 (stereo partly specified),nt,nt,nt,nt,nt,-8.3
COC(=O)[C@@H]1[C@@H](CO)[C@@H]2Cn3c(ccc(/C=C/c4ccccc4)c3=O)[C@H]1N2CC1CCCC1,2.8,nt,nt,29.3,nt,nt
CC=Cc1ccc2n(c1=O)C[C@@H]1[C@@H](CO)[C@H](C(=O)OC)[C@H]2N1S(=O)(=O)c1ccccc1C (mixture of isomers),18.7,nt,nt,-4.1,nt,-0.5
COc1cc2c(cc1O)C[C@H]1NCCc3cc4c(c-2c31)OCO4,19.6,4.4,44.3,85.6*,-2.3,-11.0
COc1ccc(CN2C(=O)NC(=O)/C(=C\c3ccco3)C2=O)cc1,7.1,12.6,-18.7,13.7,2.2,-2.4
